sPLA2-III inh = Blocks human group III sPLA2 activity; 370,000 tested, 0.56% active; QFRET BODIPY PC-A2 liposome hydrolysis, fluorescence; inhibition, % at 12.2 µM; Q9NZ20;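 active = inhibition above mean plus 3 SD of compounds lying within the high and low control bounds, cut at about 19% in these data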;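 also: 0% = median of test compound wells and 100% = no enzyme DMSO wells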
Calb FLC = affects C. albicans growth with fluconazole; C. albicans CaCi-2 + fluconazole, Alamar Blue growth, 48 h; growth inhibition, % (concentration not given with the values); 300,000 tested, 0.57% active; AID 1979;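 active = growth inhibition above about 58% in most replicates, limit read from the data, passing the limit was not always enough; inconclusive = exactly half the replicates above a set limit; inactive = most replicates below a set limit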;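 also: all wells also contain fluconazole at 8 µg/ml as a sub-toxic cotreatment; 0% = median of DMSO wells and 100% = median of geldanamycin control wells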
SKKanGAS inh = inhibitors of SKKanGAS S. pyogenes growth in kanamycin (SK-promoter or general growth effect). BacTiter-Glo, 6 h. inhibition, % at 7.5 µM. 300,000 tested, 1.3% active;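 active = mean replicate score, as percent of positive control median, at least 50; inconclusive = mean below 50 but one replicate at or above 50; inactive = mean and every replicate below 50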;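 also: strain carries kanamycin resistance gene driven by streptokinase promoter and grows in 40 µg/ml kanamycin; loss of luminescence reflects streptokinase promoter inhibition or plain growth inhibition; 0% = median of DMSO wells and 100% = positive control at its reference dose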
ASAP1 inh = inhibitors of human ASAP1 ArfGAP activity. ASAP1-stimulated ARF1 GTP hydrolysis, GDP FP detection. 360,000 tested, 0.19% active. Q9ULH1. inhibition, % at 16.5 µM; in the data active = inhibition above about 25%;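 also: 0% = vehicle with enzyme and substrate and 100% = no enzyme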
Target sequence (Q9ULH1 325-724 limits assumed): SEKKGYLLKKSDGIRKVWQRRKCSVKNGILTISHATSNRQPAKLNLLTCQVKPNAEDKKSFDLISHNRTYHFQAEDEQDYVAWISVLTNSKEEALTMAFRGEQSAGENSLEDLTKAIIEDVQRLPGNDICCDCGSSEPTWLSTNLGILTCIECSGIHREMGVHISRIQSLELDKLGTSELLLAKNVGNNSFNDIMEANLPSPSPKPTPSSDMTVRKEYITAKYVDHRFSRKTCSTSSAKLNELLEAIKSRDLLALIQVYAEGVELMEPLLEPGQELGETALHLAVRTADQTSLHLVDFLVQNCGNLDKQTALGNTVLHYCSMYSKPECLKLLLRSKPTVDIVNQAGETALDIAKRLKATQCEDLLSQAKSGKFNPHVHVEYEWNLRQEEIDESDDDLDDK
ARFGAP1 inhibitor = rat ARFGAP1 inhibition | Q62848 | Arfgap1-stimulated ARF1 GTP hydrolysis, GDP FP detection | inhibition, % at 16.5 µM | 360,000 tested, 0.26% active | AID 651572;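 active = inhibition above a per-plate limit, mean inhibition of low control wells plus 3 SD, cut at about 25% in these data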;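 also: 0% = DMSO wells with enzyme and 100% = wells lacking Arfgap1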
Target sequence (Q62848 1-136 limits assumed): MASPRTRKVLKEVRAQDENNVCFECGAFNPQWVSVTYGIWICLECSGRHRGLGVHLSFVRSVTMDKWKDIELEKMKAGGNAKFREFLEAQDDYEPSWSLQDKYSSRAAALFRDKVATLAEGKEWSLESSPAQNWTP
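System: truncated rat Arfgap1 GAP domain / Medium: HEPES-based buffer, pH 7.5 / Also added: N-terminally truncated human ARF1-GTP substrate / Incubation: enzyme reaction 120 min at 25 °C after 20 min preincubation / Measured by: FP of antibody-bound GDP Alexa 633 tracer, ex 620/em 688 nm / Replicates: singlicate, each compound tested once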
hGIII sPLA2 conf = human GIII-sPLA2 inhibition, confirmation; 2,000 tested, 34% active; shares compounds with sPLA2-III inh; recombinant hGIII-sPLA2, BODIPY PC-A2 QFRET fluorescence; inhibition, % at 12.2 µM;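 active = mean inhibition across triplicates above the hit cutoff set in the earlier primary screen, cut at about 19% in these data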;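 also: 0% = enzyme with DMSO and 100% = DMSO wells lacking enzyme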
535nm interf = optically interferes with 535nm fluorescence in sPLA2 counter-screen; shares compounds with sPLA2-III inh; 2,000 tested, 8.5% active; inhibition, % at 12.2 µM; BODIPY FL product fluorescence interference, QFRET;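 active = average inhibition above the solvent-only control mean plus 3 SD, cut at about 6% in these data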;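 also: 0% = DMSO with substrate plus product and 100% = DMSO with substrate alone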
535nm interf DR = interferes with 535nm fluorescence in dose response counter-screen; 240 tested, under 10 active; BODIPY FL product fluorescence interference, cell-free; shares compounds with sPLA2-III inh; IC50, µM; AID 743455;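 active = IC50 at or below 10 µM; inactive = IC50 above 10 µM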
* marks the source's active call; other numbers are inactive results; ? = inconclusive; . = no result given. Hits are enriched below; roughly 2.3% of the tested compounds scored in any of these assays.

SMILES	sPLA2-III inh	Calb FLC	SKKanGAS inh	ASAP1 inh	ARFGAP1 inhibitor	hGIII sPLA2 conf	535nm interf	others
Cc1ccc(F)cc1NC(=S)NCCc1ccccc1	22*	-25	2	5	-1	20*	-5
COc1ccc([N+](=O)[O-])cc1NC(=O)CSCc1ccc(Br)cc1	3	-20	-3	-2	5	.	.
COC(=O)C[C@H]1CC[C@@H]2[C@H](COc3ccc(NS(C)(=O)=O)cc3C(=O)N2C)O1	5	.	.	.	.	.	.
CCCNC(=O)Cn1cnc2sc(C(=O)N3CCCC(C(=O)OCC)C3)c(C)c2c1=O (stereo unspecified)	.	0	-2	.	.	.	.
COc1cccc(Nc2nc(C(N)C(C)C)cs2)n1 (stereo unspecified)	28*	.	.	12	16	10	-13
Cc1cc(N(C)C)ccc1N=Nc1ccc(N)cc1	26*	-7	2	-1	1	38*	18*
C=CCNC(=O)/C(=C/c1cn(-c2ccccc2)nc1-c1cccc([N+](=O)[O-])c1)NC(=O)c1ccccc1	21*	25	8	3	6	-12	-24
Cc1cccc(C(=O)NC(=S)NNC(=O)c2ccc(Cl)cc2)c1	24*	-3	105*	-3	2	40*	5	535nm interf DR=>122
CC(NC(=O)C(C(=O)c1cccc([N+](=O)[O-])c1)n1cc(Cl)ccc1=O)c1ccccc1 (stereo unspecified)	25*	-1	0	11	10	-6	-6
CC(C)(C)c1ccc(S(=O)(=O)N2CCC(C(=O)NCc3cccs3)CC2)cc1	4	.	.	.	.	.	.
COc1ccc2nc(Nc3ccc4c(c3)OCO4)sc2c1	86*	-10	-9	7	-4	-1	2
CCCCCCCCN1C(=O)[C@@H](CC(=O)NCCCOC)C[C@@]2(C(=O)OC)C1=C[C@H](C1CCCC1)O[C@@H]2C	-10	.	.	-9	3	.	.
Nc1[nH]c2cc(Cl)ccc2c1C(=O)NCCc1ccc(Cl)cc1	-14	.	.	.	.	.	.
Cc1cc(C(=O)O)c(CSc2ncn[nH]2)o1	21*	-5	-1	-3	2	0	-5
NC(=O)Cc1cn(-c2ncc(C(F)(F)F)cc2Cl)c2ccccc12	34*	0	6	-5	-6	14	-11
COc1ccc(OCC(=O)Nc2ccccc2N2CCCCC2)cc1	-4	1	6	4	-4	.	.
Cc1cc(SCC(=O)NN=C2CCN(C(C)C)CC2)c(C)cc1Br	22*	?	0	0	3	4	-16
COc1ccc(-c2cc(-c3cc(OC)ccc3O)[nH]n2)cc1	-44	?	15	5	18	.	.
O=C1C(=O)N(Cc2ccc(-c3ccc(Cl)nc3)cc2)c2ccc(OC(F)(F)F)cc21	25*	.	.	.	.	32*	-2	535nm interf DR=>122
CCC(Nc1ccc(OC)cc1)C(=O)N/N=C/c1ccc([N+](=O)[O-])cc1 (stereo unspecified)	20*	-1	-6	1	-2	16	-5
Cc1c[nH]c2cccc(-c3ccccc3)c12	6	.	.	.	.	.	.
O=C1Nc2ccccc2C1=Nc1cccc([N+](=O)[O-])c1	3	-29	4	-8	1	.	.
Cc1occc1-c1nnc(SCC(=O)Nc2ccc3ncccc3c2)n1-c1ccccc1	-12	.	.	.	.	.	.
O=C1CN(c2nc(-c3ccccc3)c3cc(Cl)ccc3n2)c2ccccc2N1	21*	-4	13	-7	8	-8	-3
CCOC(=O)[C@H]1[C@H]2COc3cc(OC)ccc3[C@@H]2N2C(=O)c3cc(OC)ccc3NC(=O)[C@@]12C	26*	.	.	-1	1	13	-14
SMILES	sPLA2-III inh	Calb FLC	SKKanGAS inh	ASAP1 inh	ARFGAP1 inhibitor	hGIII sPLA2 conf	535nm interf	others
CC(C)(C)c1ccc(OCC(=O)NNC(=O)Nc2ccccc2)cc1	-54	13	0	7	17	.	.
C[C@H](CO)N1C[C@H](C)[C@@H](CN(C)C(=O)c2ccc(N3CCN(C)CC3)cc2)OCc2cn(nn2)CCCC1=O	8	.	.	-12	5	.	.
O=C(CCc1ccccc1-c1ccccc1CCNC(=O)c1c(F)cccc1F)NCc1ccccc1	-11	.	.	.	.	.	.
Cc1ccc2nc(NNC(=O)c3ccc4c(c3)OCCO4)sc2c1	25*	-1	3	1	-13	32*	0	535nm interf DR=>122
O=C(Nc1ccccc1)Nc1ccc(Nc2ccccc2)cc1	25*	-11	-10	2	-5	6	0
S=C1NCN(C2CCCCC2)CN1CCc1ccccc1	22*	-26	-4	7	-6	20*	-9
C[C@@H]1CCCCO[C@@H](CN(C)Cc2ccccc2)[C@@H](C)CN([C@H](C)CO)C(=O)c2cc(N(C)C)ccc2O1	24*	.	.	-5	4	10	-18
CC(C)Cn1c(-c2csc3ccccc23)n[nH]c1=S	13	4	-4	6	-1	.	.
C=CCNC(=O)/C(C#N)=C/c1ccc(C)o1	0	-10	-7	2	7	.	.
O=C(Nc1ccccc1)C1C2CCCCC21 (stereo unspecified)	-4	-2	12	4	7	.	.
Cc1scc(C(=O)NNC(=S)NC(C)c2ccccc2)c1C (stereo unspecified)	30*	-6	6	-5	7	18	5
NC(=O)N/N=C\c1cc(Br)ccc1O	-8	4	-2	-9	-6	.	.
O=C(NNC(=S)Nc1ccc(Cl)cc1)c1ccccc1OC(F)F	24*	102*	-11	3	-7	28*	8.5*
CC(C)(C)OC(=O)NCc1ccccc1/C=C/S(=O)(=O)NC1CCCC1	5	.	.	.	.	.	.
CCC(C)NC(=O)CCSc1ccc(C)cc1 (stereo unspecified)	19*	-2	0	1	-3	1	-4
CC(C)(CO)Cc1cc(C(C)(C)C)c(O)c(C(C)(C)C)c1	20*	.	.	-7	6	-2	-9
CCc1ccc(N2CC(C(=O)N/N=C/c3ccccc3OC)CC2=O)cc1 (stereo unspecified)	-5	-4	3	-7	0	.	.
CSc1ccccc1C(=O)N1CCN(c2cccc(Cl)c2)CC1	-9	2	-6	1	5	.	.
